≈ marks a conversion by molar mass, not a printed value.
Key:
Format in all cases: functional, organism-based
Aspergillus terreus = experiment: Antifungal activity against Aspergillus terreus by broth microdilution method; settings: for EC50: pooled result: one value given for 3 cell lines, strains, targets or settings
In short: (§1)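 RPMI 1640 with L-glutamine, no bicarbonate, buffered to pH 7.0 with 0.165 M MOPS. Conidial inoculum added to thawed plates. Incubated 48 h at 37°C, 95% humidity, plates unstacked. MIC taken as the lowest concentration with no visible growth. Growth also read at OD405 against conidium-free backgrounds, expressed as % of drug-free control. Run three times on separate days.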

Aspergillus flavus = experiment: Antifungal activity against Aspergillus flavus by broth microdilution method; in short: as §1
Aspergillus fumigatus = experiment: Antifungal activity against Aspergillus fumigatus by broth microdilution method; in short: as §1

Row | Structure (SMILES) | MIC (Aspergillus terreus) | EC50 (Aspergillus terreus) | MIC (Aspergillus flavus) | MIC (Aspergillus fumigatus)
1 | CC[C@H](C)C[C@H](C)CCCCCCCCC(=O)N[C@H]1C[C@@H](O)[C@@H](NCCN)NC(=O)[C@@H]2[C@@H](O)CCN2C(=O)[C@H]([C@H](O)CCN)NC(=O)[C@H]([C@H](O)[C@@H](O)c2ccc(O)cc2)NC(=O)[C@@H]2C[C@@H](O)CN2C(=O)[C@H]([C@@H](C)O)NC1=O [CASPOFUNGIN] | > 128 µg/mL | 95.5 µg/mL (≈ 87.4 µM) | > 128 µg/mL | > 128 µg/mL
2 | C[C@@H](c1ncncc1F)[C@](O)(Cn1cncn1)c1ccc(F)cc1F [VORICONAZOLE] | 0.25 µg/mL (≈ 0.716 µM) | 0.23 µg/mL (≈ 0.658 µM) | 0.25 µg/mL (≈ 0.716 µM) | 0.25 µg/mL (≈ 0.716 µM)
3 | C[C@@H]1[C@H](O)[C@@H](C)/C=C/C=C/C=C/C=C/C=C/C=C/C=C/[C@H](O[C@@H]2O[C@H](C)[C@@H](O)[C@H](N)[C@@H]2O)C[C@@H]2O[C@](O)(C[C@@H](O)C[C@@H](O)[C@H](O)CC[C@@H](O)C[C@@H](O)CC(=O)O[C@H]1C)C[C@H](O)[C@H]2C(=O)O [AMPHOTERICIN B] | 0.5 µg/mL (≈ 0.541 µM) | 0.44 µg/mL (≈ 0.476 µM) | 0.5 µg/mL (≈ 0.541 µM) | 0.5 µg/mL (≈ 0.541 µM)

Reference: ChEMBL document CHEMBL1143833, “Concentration-dependent synergy and antagonism within a triple antifungal drug combination against Aspergillus species: analysis by a new response surface model” (Antimicrob Agents Chemother, 2007)
